Experimental data of several laboratories.
BACE1: Beta-secretase 1 (BACE1, Homo sapiens, UniProt P56817)
HTR1E: 5-hydroxytryptamine receptor 1E (HTR1E, Homo sapiens, UniProt P28566)

SMILES	target	observed	mode	method	measurement	result
c1ccc(-c2nnc(CN3CCN(c4ccccc4)CC3)o2)cc1	BACE1	enzyme activity	inhibitor	FRET	IC50	4.79 µM
COc1cccc(C=NNC(=O)c2cc(-c3cn(C)c4ccccc34)on2)c1OC	BACE1	enzyme activity	inhibitor	FRET	IC50	8.28 µM
CNC(=O)c1ccc(-c2cnn3ccc(C(=O)N(C)c4ccc(Cl)c(C(=O)OC)c4)cc23)cc1	Wee1-like protein kinase (WEE1, Homo sapiens, UniProt P30291)	enzyme activity	inhibitor		IC50	> 30 µM
N#Cc1ccc(N2CCN(C(=O)COc3ccc4[nH]cc(CCN)c4c3)CC2)cc1	HTR1E	G protein activation	agonist	BRET	EC50	2.3 µM
CNC(=O)c1ccc(-c2cnn3ccc(C(=O)N(C)c4ccc(Cl)c(C(=O)O)c4)cc23)cc1	Non-receptor tyrosine-protein kinase TYK2 (TYK2, Homo sapiens, UniProt P29597)	enzyme activity	inhibitor		IC50	> 30 µM
C=CC(=O)N[C@H]1C=C(C)c2c(-c3cnc4ccccc4c3)c3c(N)ncnc3n2C1	Epidermal growth factor receptor (EGFR, Homo sapiens, UniProt P00533, L858R/T790M)	enzyme activity	inhibitor		IC50	0.0011 µM
c1ccc2nc(N3CCNCC3)ccc2c1	HTR1E	G protein activation	agonist	BRET	EC50	2.76 µM
Cn1cc(-c2cc(C(=O)NN=Cc3ccccc3Cl)no2)c2ccccc21	BACE1	enzyme activity	inhibitor	FRET	IC50	13.4 µM
COC(=O)c1cc(N(C)C(=O)c2ccn3ncc(-c4ccc(C(=O)O)cc4)c3c2)ccc1Cl	Epidermal growth factor receptor (EGFR, Homo sapiens, UniProt P00533)	enzyme activity	inhibitor		IC50	> 30 µM
